Results from different studies.
Each line is one published result; the experiments were not run side by side.
Matrix: plasma
Route: intravenous

| Structure (SMILES) | species | dose | clearance |
| --- | --- | --- | --- |
| O=C1CCC(N2Cc3cc(C4CCN(Cc5ccccc5)CC4)ccc3C2=O)C(=O)N1 (stereo not drawn) | male Sprague-Dawley rat | 1 mg/kg | 51.4 mL/min/kg |
| [2H]c1cc(C)c(NC(=O)c2cnc(Nc3cc(N4CCC(O)CC4)nc(C)n3)s2)c(Cl)c1 | male Sprague-Dawley rat | 1 mg/kg | 33.3 mL/min/kg |
| Cc1cc(S(=O)(=O)NC2CC(N3CCN(CC4CCN(c5cccc6c5n(C)c(=O)n6C5CCC(=O)NC5=O)CC4)C4(CC4)C3)C2)ccc1Nc1ncc(C(F)(F)F)c(N2CCC[C@](C)(O)C2)n1 (stereo partly drawn) | rat | 2 mg/kg | 35 mL/min/kg |
| COc1ccc(-c2coc3cc(O)cc(O)c3c2=O)cc1 | rat | 2 mg/kg | 48.9 mL/min/kg |
| C[C@H]1CN(c2ccc(C3CCC(=O)NC3=O)cc2F)CCN1CC12CCC(NS(=O)(=O)c3ccc(Nc4ncc(C(F)(F)F)c(N5CCC[C@](C)(O)C5)n4)c(F)c3)(CC1)CO2 (stereo partly drawn) | rat | 2 mg/kg | 18 mL/min/kg |
| Cc1nc(Nc2ncc(C(=O)Nc3c(C)cccc3Cl)s2)cc(N2CCN(CCO)CC2)n1 | male Sprague-Dawley rat | 1 mg/kg | 21.7 mL/min/kg |
| COc1ccc(N(Cc2csc(-c3ccccc3)n2)C(=O)CCCCCC(=O)NO)cc1 | female Sprague-Dawley rat | 5 mg/kg | 6810 mL/min/kg |
| COc1cc(-c2cc(C(C)=O)n3ccccc23)c(OC)cc1Cn1ccnc1 | male Sprague-Dawley rat | 5 mg/kg | 20.1 mL/min/kg |
| Cc1nc(Nc2ncc(C(=O)Nc3c(C)cccc3Cl)s2)cc(N2CC[C@H](N)C2)n1 | male Sprague-Dawley rat | 1 mg/kg | 51.7 mL/min/kg |
| CNS(=O)(=O)c1ccc(Nc2ncc3cc(Cl)c(=O)n(C4CCCC4)c3n2)c(C)c1 | rat | 2 mg/kg | 50 mL/min/kg |
| C=CCn1c(=O)c2cnc(Nc3ccc(N4CCN(C)CC4)cc3)nc2n1-c1ccc2c(n1)[C@@](O)(CC)CC2 | rat | 3 mg/kg | 33 mL/min/kg |
| O=c1c(NCCc2cccc(Cl)c2)c(Nc2ccc(Cl)cc2)c1=O | male Sprague-Dawley rat | 1 mg/kg | 29.3 mL/min/kg |
